Sampled rows, rich in hits. Any-hit rate of the full collection: about 1.4%.
HTR5A ag – HTR5A agonism, opioid heterodimer counter-screen; activation, % at 9.3 µM; 0.61% of 340,000 active; AID 504692; HTR5A agonist assay, luminescence, cell-based; in the data active = activation mostly above about 9.5%, no sharp cut-off; inactive = mostly below about 7.6%;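 also: 0% = cells with vehicle only and 100% = reference agonist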
DAGLB inh – diacylglycerol lipase beta (human) inhibition; HEK293T DAGLB membrane lysate, EnzChek fluorogenic substrate; inhibition, % at 5.17 µM; Q8NCG7; 0.059% of 340,000 active; in the data active = inhibition above about 34%;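 also: 0% = enzyme with vehicle and 100% = wells lacking enzyme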
MOR-DOR inv ag – mu-delta opioid heterodimer inverse agonism; P35372+P41143; cell-based MOR-DOR heterodimer luminescence; inhibition, % at 9.3 µM; 0.21% of 340,000 active; AID 504357; in the data active = inhibition above about 22%, passing the limit was not always enough;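 also: 0% = cells with DMSO and 100% = wells without cells with DMSO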
Target sequence (P35372 whole entry, looked up): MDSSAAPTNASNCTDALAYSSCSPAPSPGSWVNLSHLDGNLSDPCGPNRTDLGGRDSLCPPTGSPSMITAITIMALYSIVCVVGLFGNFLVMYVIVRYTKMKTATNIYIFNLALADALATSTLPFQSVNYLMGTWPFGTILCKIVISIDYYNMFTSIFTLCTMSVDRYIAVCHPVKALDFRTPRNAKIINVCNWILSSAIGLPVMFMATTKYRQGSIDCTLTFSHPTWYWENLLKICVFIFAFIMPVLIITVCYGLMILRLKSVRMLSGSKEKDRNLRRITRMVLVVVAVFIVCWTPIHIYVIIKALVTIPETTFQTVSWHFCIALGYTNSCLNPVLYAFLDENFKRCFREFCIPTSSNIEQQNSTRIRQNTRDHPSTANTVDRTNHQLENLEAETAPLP
Target sequence (P41143 whole entry, looked up): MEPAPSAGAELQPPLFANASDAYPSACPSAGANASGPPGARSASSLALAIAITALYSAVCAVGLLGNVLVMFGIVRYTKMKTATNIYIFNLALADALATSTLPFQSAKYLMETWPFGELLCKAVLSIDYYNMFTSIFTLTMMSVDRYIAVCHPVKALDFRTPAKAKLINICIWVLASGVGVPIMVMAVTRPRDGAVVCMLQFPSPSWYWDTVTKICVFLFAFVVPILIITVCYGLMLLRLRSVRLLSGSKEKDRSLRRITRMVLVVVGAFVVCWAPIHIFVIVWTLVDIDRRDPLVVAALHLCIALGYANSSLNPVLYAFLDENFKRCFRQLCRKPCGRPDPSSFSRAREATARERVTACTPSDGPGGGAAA
Arrestin-AP2 inh – blocks beta-arrestin peptide binding to AP2 adaptin; FITC-arrestin peptide / GST-AP2 beads, flow cytometry; AP2 beta2 appendage carries R879A mutation; inhibition, % at 10 µM; 0.31% of 340,000 active; AID 504490;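 active = inhibition above a set limit, near 3 SD of compounds lacking own fluorescence, cut at about 54% in these data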;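 also: plate controls were DMSO wells for no effect and 5 µM unlabelled arrestin peptide for full effect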
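system = GST-tagged AP2 beta2-adaptin appendage (R879A) on 4 µm glutathione beads | reagent = FITC-labelled arrestin peptide probe, 50 nM final | schedule = compound with beads 12 min RT, then probe 1 h RT | signal = HyperCyt-sampled flow cytometry, FL1 channel, ex 488/em 535 nm | read-out = percent response from loss of bead-bound FITC fluorescence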
OPRM1-OPRD1 ag – agonists of human mu-delta opioid receptor heterodimerization. cells, OPRM1-OPRD1 heterodimerization, luminescence. activation, % at 9.3 µM. 0.3% of 340,000 active. AID 504326. P35372+P41143; in the data active = activation above about 18%;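 also: 0% = vehicle-treated cells and 100% = reference agonist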
HTR5A inv ag – inverse agonist of human HTR5A in OPRM1-OPRD1 counter-screen; P47898; HTR5A cell line, luminescence, inverse agonism; inhibition, % at 9.3 µM; 0.083% of 340,000 active; AID 504634; in the data active = inhibition mostly above about 23%, no sharp cut-off; inactive = mostly below about 18%;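 also: 0% = cells with DMSO and 100% = no-cell wells with DMSO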
Numbers without * were called inactive; . = no result given.

SMILES	HTR5A ag	DAGLB inh	MOR-DOR inv ag	Arrestin-AP2 inh	OPRM1-OPRD1 ag	HTR5A inv ag
CC1(C)Oc2ccc3ccc(=O)oc3c2/C(=C/O)C1=O	14*	-5	5	8	-1	-11
CC(=O)N1N=C(c2cccs2)CC1c1cccc([N+](=O)[O-])c1 (stereo unspecified)	-12	1	38*	5	-8	33*
Cc1noc(C)c1C(=O)OC(C)C(=O)c1ccc(C(C)(C)C)cc1 (stereo unspecified)	.	-3	.	.	.	.
Cc1ccc(S(C)=O)cc1-n1c(=O)n(Cc2ccccc2)c(=O)c2[nH]cnc21 (stereo unspecified)	-14	-3	69*	35	-12	55*
COc1ccc(C(=O)N2CCN(c3nc4cc(C)cc(C)c4cc3C#N)CC2)cc1	.	-4	.	.	.	.
O=C(CCl)N=c1sccn1Cc1ccc(Cl)cc1Cl	53*	-1	-384	-3	77*	-4
CS(=O)(=O)c1ncc(Cl)c(C(=O)Nc2ccc(OC(F)F)cc2)n1	-3	-6	35*	4	-7	10
CCn1c(NCc2ccccn2)nc2c1c(=O)n(C)c(=O)n2C	14*	0	11	6	-2	4
Cn1c2ccccc2c(=O)c2ccc(NCCc3cccs3)cc21	14*	0	-35	6	6	-19
Cc1ccc(S(=O)(=O)NN=C2CCC(C(C)(C)C)CC2)cc1[N+](=O)[O-] (stereo unspecified)	10	2	6	17	-1	-36
CCC(=O)N1CCc2cc(S(=O)(=O)NCCC(=O)NCc3ccccc3OC)ccc21	11*	0	9	4	-2	-5
COc1cccc(NC(=O)N(C)C[C@H]2OCc3cn(nn3)CCCC(=O)N([C@@H](C)CO)C[C@@H]2C)c1	.	-4	.	.	.	.
c1ccc2c(c1)CCN(c1ncnc3c1[nH]c1ccccc13)C2	9	2	-324	-1	52*	-16
O=c1cc(C(F)(F)F)nc(-c2cccnc2)[nH]1	-4	0	6	4	-1	11
Nc1ccc(C(=O)OCC(=O)c2cccc([N+](=O)[O-])c2)cc1	-7	0	19	-3	-3	18
Cc1ccc(C(=O)CSc2nc3cccnc3n2C)cc1	4	2	8	0	-1	-10
CC1(C2CC2)NC(=O)N(CC(=O)N2CCN(c3ccccc3Cl)CC2)C1=O (stereo unspecified)	-2	0	15	17	-3	4
CCOC(=O)c1c(C)[nH]c(C)c1C(=O)COC(=O)CCc1ccccc1	13*	-5	5	-13	-1	-5
COc1cc(CNCCc2c[nH]c3ccccc23)ccc1OCc1ccc(F)cc1	11*	8	-53	-2	9	-6
CCCNC(=O)Cn1nc(-c2ccccc2OC)ccc1=O	.	0	.	.	.	.
CCc1nc2oc3ccccc3c(=O)c2c(=O)n1-c1ccc(C)cc1	.	.	.	18	.	.
CCOC(=O)c1ccc(N=c2sc(C(=O)OC)cc(=O)n2CCCN2CCOCC2)cc1	11	-1	0	-11	0	-2
CCOc1ccc(OCC(=O)Nc2ccc(OC)cc2)cc1	-1	-4	5	10	-1	7
N/C(=N\OC(=O)/C=C/c1ccc(Br)cc1)c1ccccn1	10*	1	-13	15	2	-3
CCN(CC)c1nc2ccccc2n2cnnc12	13*	1	-2	1	0	15
SMILES	HTR5A ag	DAGLB inh	MOR-DOR inv ag	Arrestin-AP2 inh	OPRM1-OPRD1 ag	HTR5A inv ag
COc1cccc(S(=O)(=O)N(C)C[C@H]2OCc3cnnn3CCCC(=O)N([C@H](C)CO)C[C@H]2C)c1	.	2	.	.	.	.
O=C1S/C(=C\c2ccc(O)c([N+](=O)[O-])c2)C(=O)N1Cc1cccc([N+](=O)[O-])c1	.	.	.	-1	.	.
CCOC(=O)c1cnn(-c2ccccc2)c1NC(=O)CN1CCOCC1	13*	-6	-5	18	1	-15
CC(C)c1ccc(S(=O)(=O)/N=C2\C=C(NS(=O)(=O)c3ccccc3)C(=O)c3ccccc32)cc1	-6	32	30*	-3	-5	15
CCC(/C=C1\Sc2ccc(OC)cc2N1CCO)=C\c1sc2ccc(OC)cc2[n+]1CCO	-2	11	8	77*	-1	7
COc1ccccc1CC(NC(C)=O)C(=O)N1CCN(C(=O)c2cccs2)CC1 (stereo unspecified)	-2	-1	12	5	-3	10
CCn1c(=O)cc(SCC(=O)N2CCN(c3ccccc3F)CC2)c2ccccc21	13*	3	6	-4	-1	-9
O=C(COC(=O)C1=COCCO1)NCc1ccc(Cl)cc1	13*	4	7	-6	-1	-36
COc1cccc(S(=O)(=O)N(C)C[C@@H]2OCc3cn(nn3)CCCC(=O)N([C@@H](C)CO)C[C@H]2C)c1	.	-2	.	.	.	.
CN(C)S(=O)(=O)c1cccc(NC(=O)CSc2nc3c(cc2C#N)C(=O)CC(C)(C)C3)c1	13*	-4	-37	12	7	-49
CNC(=S)N(Cc1cc2cc(OC)c(OC)cc2[nH]c1=O)C1CCCC1	13*	2	5	-22	-1	21
O=C(NC(C(=O)O)c1ccccc1)c1ccc(S(=O)(=O)N2CCOCC2)cc1 (stereo unspecified)	12*	-4	7	-9	-1	-39
CCOC(=O)N1CCC(NC(=O)CSCc2nc(-c3ccc(OC)cc3)oc2C)CC1	11*	-1	15	-8	-3	-16
COc1ccc(NC(=O)CCC(=O)Nc2nnc(C(C)C)s2)cc1Cl	12*	0	2	-16	0	-32
COc1ccc(CNC(=S)Nc2ccc3nc(N4CCN(C)CC4)cc(C)c3c2)cc1	5	3	7	-6	-1	-16
COc1cccc(/C=N/NC(=O)c2nnn(-c3nonc3N)c2CN(C)C2CCCCC2)c1	.	-8	.	.	.	.
O=C(CCl)N=c1sccn1Cc1cccc2ccccc12	73*	-6	-396	-4	74*	-21
Cc1ccc(C(=O)COC(=O)CN2C(=O)C3C4CCC(C4)C3C2=O)cc1C (stereo unspecified)	2	-1	6	-8	-1	4
CC(=O)Nc1ccc(S(=O)(=O)NCC(=O)OCC(=O)NCCc2ccccc2)cc1	.	-5	.	.	.	.
CC(CC(=O)c1ccccc1)=NCC(O)CN=C(C)CC(=O)c1ccccc1 (stereo unspecified)	.	-4	.	.	.	.
Cc1ccc(S(=O)(=O)N2CCN(C(=O)c3cc(S(=O)(=O)N(C)C)ccc3N3CCCC3)CC2)c(C)c1	-4	3	-13	-5	2	-11
CCc1ccc(S(=O)(=O)/N=C2\C=C(NS(=O)(=O)c3ccccc3)C(=O)c3ccccc32)cc1	-5	25	26	-8	-6	19
COc1ccc(Nc2nc(N)nc(CCl)n2)cc1	48*	1	-108	0	21*	-176
Cc1ccc(Cn2c(N)c(S(=O)(=O)c3cccs3)c3nc4ccccc4nc32)cc1	3	-1	-12	21	2	-7
C[C@H]1CN([C@@H](C)CO)C(=O)c2cc(Br)cnc2O[C@H]1CN(C)Cc1ccc(Oc2ccccc2)cc1	.	-3	.	.	.	.
Cc1ccccc1-n1c(SCC(=O)NCC2CCCO2)nc2c([nH]c3ccccc32)c1=O (stereo unspecified)	-16	0	54*	1	-10	52*
N#CC(C#N)=C1C=CC=CN1/C(=C\c1ccco1)C(=O)c1ccccc1	-4	2	36*	9	-7	-8

Bioassay records deposited in PubChem BioAssay by several laboratories.
